We go through 17 compounds from ChEMBL document CHEMBL2311525, “Design, synthesis, and pharmacological properties of new heteroarylpyridine/heteroarylpyrimidine derivatives as CB(2) cannabinoid receptor partial agonists” (J Med Chem, 2013).

Assay [1] has as its target T1, Cannabinoid receptor 2 (Homo sapiens, UniProt P34972). Kind of assay: Displacement of [3H]CP-55,940 from human recombinant CB2 receptor expressed in CHO cell membranes at 1 to 10000 nM after 60 mins by scintillation counting analysis. A digest of the protocol: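 Membranes from CHO cells expressing hCB2, spun at 100000g, in 50 mM Tris-HCl with 0.5% BSA, 5 mM MgCl2 and 1 mM EDTA, pH 7.4. Incubated with 0.5 nM [3H]CP-55,940 and compound at 1 nM–10 μM for 60 min at 30 °C. Filtered on GF/C and counted. Ki by Cheng–Prusoff, n = 4.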

Assay [2] deals with T2, Cannabinoid receptor 1 (Homo sapiens, UniProt P21554). Briefly: Displacement of [3H]CP-55,940 from human recombinant CB1 receptor expressed in CHO cell membranes at 1 to 10000 nM after 90 mins by scintillation counting analysis. The method, boiled down: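 Membranes from CHO cells expressing hCB1, spun at 100000g, in 50 mM Tris-HCl with 0.5% BSA, 5 mM MgCl2 and 2.5 mM EDTA, pH 7.4. Incubated with 0.5 nM [3H]CP-55,940 and compound at 1 nM–10 μM for 90 min at 30 °C. Filtered on GF/C and counted. Ki by Cheng–Prusoff, n = 4.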
T2 sequence (P21554 whole entry): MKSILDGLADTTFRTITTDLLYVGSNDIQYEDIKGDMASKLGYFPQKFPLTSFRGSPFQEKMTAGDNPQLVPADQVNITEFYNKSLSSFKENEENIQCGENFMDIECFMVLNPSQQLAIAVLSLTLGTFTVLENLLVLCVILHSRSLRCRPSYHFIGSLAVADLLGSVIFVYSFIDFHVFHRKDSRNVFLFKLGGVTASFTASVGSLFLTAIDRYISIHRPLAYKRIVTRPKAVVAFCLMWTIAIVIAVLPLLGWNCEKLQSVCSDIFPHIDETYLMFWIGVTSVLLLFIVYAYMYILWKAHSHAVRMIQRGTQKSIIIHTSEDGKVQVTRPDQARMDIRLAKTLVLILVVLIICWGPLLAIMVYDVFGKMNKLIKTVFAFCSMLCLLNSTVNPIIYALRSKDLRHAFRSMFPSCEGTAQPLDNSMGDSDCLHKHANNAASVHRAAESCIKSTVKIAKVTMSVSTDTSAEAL
Background: In a radioligand displacement assay an active substance lowers the binding of a labelled ligand.

The target of assay [3] is T3, Cannabinoid receptor 2 (Rattus norvegicus) (UniProt Q9QZN9).
T3 sequence (whole entry): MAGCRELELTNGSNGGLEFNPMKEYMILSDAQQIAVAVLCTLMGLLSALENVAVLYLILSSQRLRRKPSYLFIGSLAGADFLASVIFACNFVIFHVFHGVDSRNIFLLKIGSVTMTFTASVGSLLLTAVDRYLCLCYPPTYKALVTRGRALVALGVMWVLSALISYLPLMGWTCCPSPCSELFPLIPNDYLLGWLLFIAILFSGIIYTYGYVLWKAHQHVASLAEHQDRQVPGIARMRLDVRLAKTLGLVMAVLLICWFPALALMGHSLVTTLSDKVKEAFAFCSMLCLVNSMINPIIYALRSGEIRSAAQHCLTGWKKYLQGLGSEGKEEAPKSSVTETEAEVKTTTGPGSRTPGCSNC
Kind of assay: Displacement of [3H]CP-55,940 from Sprague-Dawley rat spleen CB2 receptor at 1 to 10000 nM by scintillation counting analysis. A digest of the protocol:
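Male Sprague-Dawley rat spleen membranes, prepared by spinning at 2000g and then 40000g, in 50 mM Tris-HCl with 1 mM EDTA, 3 mM MgCl2 and 0.5% fatty-acid-free BSA, pH 7.4. Incubated with 0.5 nM [3H]CP-55,940, 80 μg protein/100 μL and test compound at 1 nM–10 μM. Filtered on GF/C. Ki by Cheng–Prusoff, n = 4.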

In assay [4] the target is Cannabinoid receptor 1 (Rattus norvegicus) (UniProt P20272). Kind of assay: Displacement of [3H]CP-55,940 from Sprague-Dawley rat brain CB1 receptor at 1 to 10000 nM by scintillation counting analysis. The method, boiled down:
(§1)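 Male Sprague-Dawley rat brain membranes, prepared by spinning at 2000g and then 40000g, in 50 mM Tris-HCl with 1 mM EDTA, 3 mM MgCl2 and 0.5% fatty-acid-free BSA, pH 7.4. Incubated with 1.0 nM [3H]CP-55,940, 40 μg protein/100 μL and test compound at 1 nM–10 μM. Filtered on GF/C. Ki by Cheng–Prusoff, n = 4.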

The target in assay [5] is T1, Cannabinoid receptor 2. Briefly: Displacement of [3H]CP-55,940 from human recombinant CB2 receptor expressed in CHO cell membranes after 60 mins by scintillation counting analysis.
The target in assay [6] is T4, Cannabinoid receptor 2 (Rattus norvegicus, UniProt Q9QZN9).
T4 sequence (Q9QZN9 whole entry): T3 sequence (whole entry)
Kind of assay: Displacement of [3H]CP-55,940 from Sprague-Dawley rat spleen CB2 receptor by scintillation counting analysis. A digest of the protocol: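 Male Sprague-Dawley rat spleen membranes, prepared by spinning at 2000g and then 40000g, in 50 mM Tris-HCl with 1 mM EDTA, 3 mM MgCl2 and 0.5% fatty-acid-free BSA, pH 7.4. Filtered on GF/C.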

In assay [7] the target is T2, Cannabinoid receptor 1. Kind of assay: Displacement of [3H]CP-55,940 from human recombinant CB1 receptor expressed in CHO cell membranes after 90 mins by scintillation counting analysis.
Assay [8] addresses Cannabinoid receptor 1 (Rattus norvegicus, UniProt P20272). Briefly: Displacement of [3H]CP-55,940 from Sprague-Dawley rat brain CB1 receptor by scintillation counting analysis. A digest of the protocol: as §1
The species named for assay [9] is Homo sapiens. Briefly: Selectivity ratio of Ki for CB1 receptor (unknown origin) to Ki for CB2 receptor (unknown origin).
Assay [10] concerns the target T1, Cannabinoid receptor 2. Briefly: Agonist activity at human CB2 receptor expressed in CHO cells assessed as forskolin-stimulated [3H]cyclic-AMP accumulation by scintillation counting analysis relative to WIN 55,212-2. Type of assay: functional, cell-based. A digest of the protocol:
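CHO cells stably expressing human CB2, 1 × 10^6 cells/assay, in buffered saline (10 mM MgCl2, 5 mM glucose, 5 mM HEPES, pH 7.4, 37 °C) with 0.5 mM Ro 20-1724. Preincubated 10 min at 37 °C, then tested with 1 μM forskolin. Stopped with cold 6% TCA and ether-extracted. cAMP read by [3H]cAMP competition binding to beef adrenal binding protein with charcoal separation.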

The target of assay [11] is T1, Cannabinoid receptor 2. Briefly: Agonist activity at human CB2 receptor expressed in CHO cells assessed as forskolin-stimulated [3H]cyclic-AMP accumulation by scintillation counting analysis. Type of assay: functional, cell-based.
For assay [12], the species on record is Homo sapiens. Kind of assay: Selectivity index, ratio of Ki for human recombinant CB1 receptor to Ki for human recombinant CB2 receptor.

T1 sequence (P34972 whole entry): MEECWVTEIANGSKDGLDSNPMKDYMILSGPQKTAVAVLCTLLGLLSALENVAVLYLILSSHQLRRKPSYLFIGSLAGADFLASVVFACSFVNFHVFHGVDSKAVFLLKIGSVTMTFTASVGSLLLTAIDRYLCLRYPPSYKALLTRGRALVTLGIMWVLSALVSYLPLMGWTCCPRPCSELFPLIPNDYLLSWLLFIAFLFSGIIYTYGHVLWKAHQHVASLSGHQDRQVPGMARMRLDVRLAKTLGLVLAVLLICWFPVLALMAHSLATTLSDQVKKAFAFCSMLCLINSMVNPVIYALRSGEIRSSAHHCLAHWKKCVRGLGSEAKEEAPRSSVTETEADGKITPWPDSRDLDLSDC
Sequence of Cannabinoid receptor 1 (Rattus norvegicus) (P20272 whole entry): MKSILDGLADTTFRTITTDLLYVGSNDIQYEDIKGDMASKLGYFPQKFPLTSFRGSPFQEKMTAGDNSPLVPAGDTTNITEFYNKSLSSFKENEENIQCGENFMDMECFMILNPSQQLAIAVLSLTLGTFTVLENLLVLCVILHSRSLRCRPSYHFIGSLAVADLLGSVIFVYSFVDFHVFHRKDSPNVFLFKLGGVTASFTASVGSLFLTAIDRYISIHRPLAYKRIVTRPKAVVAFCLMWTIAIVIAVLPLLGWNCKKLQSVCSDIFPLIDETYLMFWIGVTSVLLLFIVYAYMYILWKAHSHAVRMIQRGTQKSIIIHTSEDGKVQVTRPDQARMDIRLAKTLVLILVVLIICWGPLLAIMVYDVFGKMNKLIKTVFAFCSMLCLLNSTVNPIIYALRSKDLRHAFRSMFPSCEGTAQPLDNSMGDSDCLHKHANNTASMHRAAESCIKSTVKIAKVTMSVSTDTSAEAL
Sequence of Cannabinoid receptor 1 (Rattus norvegicus, UniProt P20272) (P20272 whole entry): as above

What is called inhibition is the change of the read-out against control, counted positive when it falls. What is called Ki is a dissociation constant, usually derived from enzyme kinetics or from competition with a known ligand. Regarding `CCCCCn1cc(C(=O)NC2CCCCC2)c(=O)c2c(-c3ccccc3)nn(C)c21`, the inhibition was 1% at Cannabinoid receptor 2 [1], 23% on Cannabinoid receptor 1 [2], 1% in assay [3] and 18% in assay [4]. For the same compound, the Ki at Cannabinoid receptor 2 [5], on Cannabinoid receptor 2 [6], at Cannabinoid receptor 1 [7] and at Cannabinoid receptor 1 [8] was above 10 µM in each case.
With `CCCCCCC(C)(C)c1cc(OC)c([C@@H]2C=C(CO)[C@H]3C[C@@H]2C3(C)C)c(OC)c1`, in the assay listed under Homo sapiens [9], the Ratio Ki came to 400.
Turning to `CCCCCn1cc(C(=O)Nc2ccc(OC)cc2)c(=O)c2c(C)nn(C)c21`, the inhibition at Cannabinoid receptor 2 [1] turned out to be 33%; on Cannabinoid receptor 1 [2], 38%; in assay [3], 24%; in [4], 46%. Moreover, the Ki at Cannabinoid receptor 2 [5], on Cannabinoid receptor 2 [6], on Cannabinoid receptor 1 [7] and at Cannabinoid receptor 1 [8] was above 10 µM throughout.
The term Emax denotes the maximal effect, on the per cent scale that the assay sets. By EC50 is commonly meant the concentration needed to bring the measured effect to its halfway point. As to `C=CCn1cc(C(=O)NC2CCCCC2)c(=O)c2c(C)nn(C)c21`, on Cannabinoid receptor 2 [10], the Emax was found to be 58%. On Cannabinoid receptor 2 [11], the EC50 came to 0.587 µM. In addition, the inhibition at Cannabinoid receptor 2 [1] is 42%; on Cannabinoid receptor 1 [2], 34%; in assay [3], 46%; in assay [4], 27%. In addition, the Ki on Cannabinoid receptor 2 [5], on Cannabinoid receptor 2 [6], at Cannabinoid receptor 1 [7] and at Cannabinoid receptor 1 [8] was above 10 µM in each case.
Take `CCCCCn1cc(C(=O)NC2CCCCCC2)c(=O)c2c(-c3ccc(Cl)cc3)nn(C)c21`: the inhibition worked out at 17% at Cannabinoid receptor 1 [2] and 12% in [4]. For the same compound, in the assay filed under Homo sapiens [12], the Ratio Ki was above 3.5. Further, the Ki on Cannabinoid receptor 2 [5] was 2.83 µM; on Cannabinoid receptor 2 [6], 4.05 µM; on Cannabinoid receptor 1 [7], above 10 µM; on Cannabinoid receptor 1 [8], above 10 µM.
Take `CCCCCn1cc(C(=O)NC2CCCCC2)c(=O)c2c(C(C)(C)C)nn(C)c21`: the inhibition was determined as 23% at Cannabinoid receptor 1 [2] and 19% in [4]. Moreover, the Ratio Ki in the assay filed under Homo sapiens [12] is above 2.8. In addition, the Ki at Cannabinoid receptor 2 [5] is 3.53 µM; on Cannabinoid receptor 2 [6], 4.03 µM; at Cannabinoid receptor 1 [7], above 10 µM; at Cannabinoid receptor 1 [8] it was above 10 µM.
`CCOCCn1cc(C(=O)NC2CCCCC2)c(=O)c2c(C)nn(C)c21`: the inhibition stood at 1% at Cannabinoid receptor 2 [1], 14% on Cannabinoid receptor 1 [2], 1% in assay [3] and 10% in [4]. The Ki at Cannabinoid receptor 2 [5], on Cannabinoid receptor 2 [6], on Cannabinoid receptor 1 [7] and at Cannabinoid receptor 1 [8] was above 10 µM in each case.
Regarding `CCCCCn1cc(C(=O)NC2CCCCCC2)c(=O)c2c(-c3ccccc3)nn(C)c21`, the inhibition (on Cannabinoid receptor 2 [1]; on Cannabinoid receptor 1 [2]; in [3]; in assay [4]) was 1% throughout. Further, the Ki at Cannabinoid receptor 2 [5], at Cannabinoid receptor 2 [6], at Cannabinoid receptor 1 [7] and at Cannabinoid receptor 1 [8] was above 10 µM in each case.
Take `Cc1nn(C)c2c1c(=O)c(C(=O)NC1CCCCC1)cn2CCN1CCOCC1`: the inhibition at Cannabinoid receptor 2 [1] turned out to be 36%; on Cannabinoid receptor 1 [2] it was 16%; in assay [3], 32%; in assay [4], 13%. Further, the Ki on Cannabinoid receptor 2 [5], on Cannabinoid receptor 2 [6], on Cannabinoid receptor 1 [7] and on Cannabinoid receptor 1 [8] was above 10 µM throughout.
In the case of `CCCCCn1cc(C(=O)Nc2ccc(F)cc2)c(=O)c2c(C)nn(C)c21`, the inhibition was determined as 37% on Cannabinoid receptor 2 [1], 44% on Cannabinoid receptor 1 [2], 27% in assay [3] and 48% in assay [4]. Besides, the Ki on Cannabinoid receptor 2 [5], on Cannabinoid receptor 2 [6], at Cannabinoid receptor 1 [7] and on Cannabinoid receptor 1 [8] was above 10 µM in each case.
For the compound `Cc1ccc(Cn2cc(C(=O)NC3CCCCC3)c(=O)c3c(C)nn(C)c32)cc1`, the inhibition was 33% on Cannabinoid receptor 2 [1], 35% on Cannabinoid receptor 1 [2], 29% in assay [3] and 38% in assay [4]. Besides, the inhibitory constant (Ki) at Cannabinoid receptor 2 [5], at Cannabinoid receptor 2 [6], at Cannabinoid receptor 1 [7] and on Cannabinoid receptor 1 [8] was above 10 µM each time.
Regarding `Cc1nn(C)c2c1c(=O)c(C(=O)NC1CCCCC1)cn2CCCCC#N`, the inhibition worked out at 11% at Cannabinoid receptor 2 [1], 28% at Cannabinoid receptor 1 [2], 5% in assay [3] and 25% in assay [4]. Moreover, the Ki at Cannabinoid receptor 2 [5], on Cannabinoid receptor 2 [6], on Cannabinoid receptor 1 [7] and on Cannabinoid receptor 1 [8] was above 10 µM in each case.
`CCCCCn1cc(C(=O)NC23CC4CC(CC(C4)C2)C3)c(=O)c2c(C(C)(C)C)nn(C)c21`: the Emax at Cannabinoid receptor 2 [10] was 43%. In addition, the EC50 at Cannabinoid receptor 2 [11] was 1.76 µM. For the same compound, the Ratio Ki in the assay listed under Homo sapiens [12] was found to be 10. The Ki at Cannabinoid receptor 2 [5] stood at 0.363 µM; on Cannabinoid receptor 2 [6], 0.417 µM; on Cannabinoid receptor 1 [7], 3.75 µM; at Cannabinoid receptor 1 [8], 3.43 µM.
Turning to `CCCCCn1cc(C(=O)NCc2ccccc2)c(=O)c2c(C)nn(C)c21`, the inhibition turned out to be 38% at Cannabinoid receptor 1 [2] and 42% in [4]. Further, the Ratio Ki in the assay listed under Homo sapiens [12] was above 2.7. The Ki on Cannabinoid receptor 2 [5] is 3.65 µM; at Cannabinoid receptor 2 [6] it was 4.52 µM; on Cannabinoid receptor 1 [7] it was above 10 µM; on Cannabinoid receptor 1 [8], above 10 µM.
Regarding `CCCCCn1cc(C(=O)NC2CCCCC2)c(=O)c2c(-c3ccc(Cl)cc3)nn(C)c21`, the inhibition at Cannabinoid receptor 1 [2] is 22%; in [4], 15%. The Ratio Ki in the assay filed under Homo sapiens [12] was above 2.8. Moreover, the Ki on Cannabinoid receptor 2 [5] was 3.62 µM; on Cannabinoid receptor 2 [6] it was 5.02 µM; on Cannabinoid receptor 1 [7], above 10 µM; on Cannabinoid receptor 1 [8], above 10 µM.
Consider `CCCCCn1cc(C(=O)NC2CCCCC2)c(=O)c2c(C)csc21`, for which the Emax on Cannabinoid receptor 2 [10] is -64%. In addition, the EC50 at Cannabinoid receptor 2 [11] is 0.107 µM. Further, in the assay filed under Homo sapiens [12], the Ratio Ki was determined as 7.2. Besides, the Ki at Cannabinoid receptor 2 [5] came out at 0.0123 µM; on Cannabinoid receptor 2 [6] it was 0.0148 µM; on Cannabinoid receptor 1 [7], 0.086 µM; at Cannabinoid receptor 1 [8], 0.098 µM.
With `CCCCCn1cc(C(=O)NC23CC4CC(C)(CC(C)(C4)C2)C3)c(=O)c2c(C)nn(C)c21`, the Emax at Cannabinoid receptor 2 [10] was found to be 71%. Also, at Cannabinoid receptor 2 [11], the EC50 was determined as 0.045 µM. For the same compound, the Ratio Ki in the assay filed under Homo sapiens [12] came to 107. The Ki was 0.00983 µM at Cannabinoid receptor 2 [5], 0.0167 µM on Cannabinoid receptor 2 [6], 1.05 µM at Cannabinoid receptor 1 [7] and 3.26 µM at Cannabinoid receptor 1 [8].
